Article PMC3061239 (Bioconjugate chemistry, 2010)

Experiments:
[1] = MicroPET imaging, myocardial tissue time-activity curves; type: in vivo; conditions: male Sprague-Dawley rats
[2] = Biodistribution of [^18F]7 in rats after i.v. injection; type: in vivo, Sprague-Dawley rats; conditions: for Distribution, blood / Distribution, bone / Distribution, brain / Distribution, fat / Distribution, heart / Distribution, kidney / Distribution, liver / Distribution, lung / Distribution, muscle / Distribution, pancreas / Distribution, spleen: male Sprague-Dawley rats, mean ± SD
Procedure, shortened: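 Adult male Sprague-Dawley rats (170–250 g) under 2–3 % isoflurane/O2 received ~20–25 μCi/100 μL tracer (formulated in 3% HSA) via lateral tail vein. Killed at 5, 30, 60, 120 min, 4–8 rats per time; bone and fat taken only at 5 and 60 min (4 rats). Tissues weighed and gamma-counted alongside injectate standard dilution. Expressed as %ID/g, mean ± SD; Student's t-test.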

[3] = 5 min; cited from earlier work
[4] = 5 min post-i.v. injection, rats

O=C(O)CCCCCCCCCCCCCCc1ccc(OCC[18F])cc1 [[^18F]7, 15-(4-(2-[^18F]fluoroethoxy)phenyl)pentadecanoic acid]
accumulation in bone on PET images [1]: no evidence of accumulation in bone
Ratio of activity heart:blood [2, 4]: 2.55
Ratio of activity heart:skeletal muscle [2, 4]: 8.3
Uptake in heart at 30 min as percentage of the 5 min activity ([2]; 30 min post injection vs 5 min, rats): 35%
Uptake in heart relative to blood ([2]; 120 min post injection, rats): approximately 1.4 fold
Distribution, blood ([2]; 5 min post i.v. injection): 0.76 ± 0.05 %ID/gram
Distribution, blood ([2]; 30 min post i.v. injection): 0.75 ± 0.06 %ID/gram
Distribution, blood ([2]; 60 min post i.v. injection): 0.56 ± 0.06 %ID/gram
Distribution, blood ([2]; 120 min post i.v. injection): 0.26 ± 0.06 %ID/gram
metabolic defluorination (bone activity) ([2]; bone activity between 5 and 60 min, rats): no significant metabolic defluorination
Distribution, bone ([2]; 5 min post i.v. injection): 0.28 ± 0.01 %ID/gram
Distribution, bone ([2]; 60 min post i.v. injection): 0.33 ± 0.06 %ID/gram
Distribution, brain ([2]; 5 min post i.v. injection): 0.11 ± 0.01 %ID/gram
Distribution, brain ([2]; 30 min post i.v. injection): 0.13 ± 0.01 %ID/gram
Distribution, brain ([2]; 60 min post i.v. injection): 0.10 ± 0.01 %ID/gram
Distribution, brain ([2]; 120 min post i.v. injection): 0.06 ± 0.01 %ID/gram
Distribution, fat ([2]; 5 min post i.v. injection): 0.14 ± 0.02 %ID/gram
Distribution, fat ([2]; 60 min post i.v. injection): 0.17 ± 0.01 %ID/gram
Increase of activity in fat ([2]; from 5 to 60 min, rats, P = 0.04): 20%
Distribution, heart ([2]; 5 min post i.v. injection): 2.00 ± 0.44 %ID/gram
Distribution, heart ([2]; 30 min post i.v. injection): 0.72 ± 0.10 %ID/gram
Distribution, heart ([2]; 60 min post i.v. injection): 0.86 ± 0.28 %ID/gram
Distribution, heart ([2]; 120 min post i.v. injection): 0.34 ± 0.04 %ID/gram
Distribution, kidney ([2]; 5 min post i.v. injection): 1.30 ± 0.09 %ID/gram
Distribution, kidney ([2]; 30 min post i.v. injection): 1.26 ± 0.08 %ID/gram
Distribution, kidney ([2]; 60 min post i.v. injection): 1.02 ± 0.15 %ID/gram
Distribution, kidney ([2]; 120 min post i.v. injection): 0.52 ± 0.07 %ID/gram
Distribution, liver ([2]; 5 min post i.v. injection): 2.71 ± 0.37 %ID/gram
Distribution, liver ([2]; 30 min post i.v. injection): 1.39 ± 0.09 %ID/gram
Distribution, liver ([2]; 60 min post i.v. injection): 0.81 ± 0.10 %ID/gram
Distribution, liver ([2]; 120 min post i.v. injection): 0.49 ± 0.07 %ID/gram
Distribution, lung ([2]; 5 min post i.v. injection): 1.26 ± 0.32 %ID/gram
Distribution, lung ([2]; 30 min post i.v. injection): 0.87 ± 0.06 %ID/gram
Distribution, lung ([2]; 60 min post i.v. injection): 0.95 ± 0.27 %ID/gram
Distribution, lung ([2]; 120 min post i.v. injection): 0.52 ± 0.06 %ID/gram
Distribution, muscle ([2]; 5 min post i.v. injection): 0.23 ± 0.03 %ID/gram
Distribution, muscle ([2]; 30 min post i.v. injection): 0.24 ± 0.04 %ID/gram
Distribution, muscle ([2]; 60 min post i.v. injection): 0.21 ± 0.02 %ID/gram
Distribution, muscle ([2]; 120 min post i.v. injection): 0.12 ± 0.01 %ID/gram
Distribution, pancreas ([2]; 5 min post i.v. injection): 0.73 ± 0.07 %ID/gram
Distribution, pancreas ([2]; 30 min post i.v. injection): 0.50 ± 0.03 %ID/gram
Distribution, pancreas ([2]; 60 min post i.v. injection): 0.42 ± 0.04 %ID/gram
Distribution, pancreas ([2]; 120 min post i.v. injection): 0.28 ± 0.02 %ID/gram
Distribution, spleen ([2]; 5 min post i.v. injection): 0.94 ± 0.05 %ID/gram
Distribution, spleen ([2]; 30 min post i.v. injection): 0.63 ± 0.07 %ID/gram
Distribution, spleen ([2]; 60 min post i.v. injection): 0.57 ± 0.11 %ID/gram
Distribution, spleen ([2]; 120 min post i.v. injection): 0.40 ± 0.06 %ID/gram

CCCCCCCCC([18F])CCCCC1CC1CC(=O)O (racemic) [[^18F]FCPHA, trans-9-(RS)-[^18F]fluoro-3,4-(RS,RS) methyleneheptadecanoic acid]
uptake in rat myocardium [3]: approximately 1.5 %ID/gram tissue
